Assay results as given in ChEMBL document CHEMBL2331542, “Synthesis and in vitro antibacterial activity of quinolone/naphthyridone derivatives containing 3-alkoxyimino-4-(methyl)aminopiperidine scaffolds” (2013).
Converted amounts (≈) assume the structure as drawn.

What was measured:
Format in all cases: functional
Staphylococcus aureus [1] = test: Antibacterial activity against methicillin-sensitive Staphylococcus aureus isolate 12-7
How it was run: (§1)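 MIC determined in vitro by a standard technique and defined as the lowest compound concentration giving complete inhibition of bacterial growth. The Gram-positive and Gram-negative panels were tested alongside gemifloxacin, levofloxacin and ciprofloxacin reference drugs.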

Klebsiella pneumoniae [2] = test: Antibacterial activity against extended-spectrum beta-lactamase-producing Klebsiella pneumoniae isolate 12-1; how it was run: as §1
Escherichia coli [3] = test: Antibacterial activity against Escherichia coli isolate 12-1; how it was run: as §1
Pseudomonas aeruginosa [4] = test: Antibacterial activity against Pseudomonas aeruginosa isolate 12-1; how it was run: as §1
[5] = system: Staphylococcus epidermidis; test: Antibacterial activity against methicillin-sensitive Staphylococcus epidermidis isolate 12-2; how it was run: as §1
Klebsiella pneumoniae [6] = test: Antibacterial activity against extended-spectrum beta-lactamase-producing Klebsiella pneumoniae isolate 12-4; how it was run: as §1
Pseudomonas aeruginosa [7] = test: Antibacterial activity against Pseudomonas aeruginosa isolate 12-2; how it was run: as §1
Escherichia coli [8] = test: Antibacterial activity against extended-spectrum beta-lactamase-producing Escherichia coli isolate 12-2; how it was run: as §1
Pseudomonas aeruginosa [9] = test: Antibacterial activity against Pseudomonas aeruginosa ATCC 27853; how it was run: as §1
Staphylococcus aureus [10] = test: Antibacterial activity against methicillin-resistant Staphylococcus aureus isolate 12-15
How it was run: (§2)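 MIC determined in vitro by standard techniques, defined as the lowest compound concentration giving complete inhibition of bacterial growth. Gemifloxacin, levofloxacin and ciprofloxacin were tested alongside as reference drugs.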

[11] = system: Staphylococcus epidermidis; test: Antibacterial activity against methicillin-resistant Staphylococcus epidermidis isolate 12-35; how it was run: as §2
Staphylococcus aureus [12] = test: Antibacterial activity against methicillin-sensitive Staphylococcus aureus isolate 12-6; how it was run: as §1
Staphylococcus aureus [13] = test: Antibacterial activity against Staphylococcus aureus […]; how it was run: as §1
Staphylococcus aureus [14] = test: Antibacterial activity against methicillin-resistant Staphylococcus aureus isolate 12-13; how it was run: as §2
[15] = system: Staphylococcus epidermidis; test: Antibacterial activity against methicillin-resistant Staphylococcus epidermidis isolate 12-33; how it was run: as §2
Escherichia coli [16] = test: Antibacterial activity against extended-spectrum beta-lactamase-producing Escherichia coli isolate 12-1; how it was run: as §1
Klebsiella pneumoniae [17] = test: Antibacterial activity against Klebsiella pneumoniae isolate 12-2; how it was run: as §1
Klebsiella pneumoniae [18] = test: Antibacterial activity against Klebsiella pneumoniae isolate 12-4; how it was run: as §1
[19] = system: Staphylococcus epidermidis; test: Antibacterial activity against methicillin-sensitive Staphylococcus epidermidis isolate 12-3; how it was run: as §1
[20] = system: Staphylococcus epidermidis; test: Antibacterial activity against methicillin-resistant Staphylococcus epidermidis isolate 12-5; how it was run: as §2
Streptococcus pneumoniae [21] = test: Antibacterial activity against Streptococcus pneumoniae isolate 12-5; how it was run: as §1
Klebsiella pneumoniae [22] = test: Antibacterial activity against Klebsiella pneumoniae isolate 12-1; how it was run: as §1
Staphylococcus aureus [23] = test: Antibacterial activity against methicillin-resistant Staphylococcus aureus isolate 12-3; how it was run: as §2
Escherichia coli [24] = test: Antibacterial activity against Escherichia coli isolate 12-4; how it was run: as §1
[25] = system: Staphylococcus epidermidis; test: Antibacterial activity against methicillin-sensitive Staphylococcus epidermidis isolate 12-1; how it was run: as §1
Staphylococcus aureus [26] = test: Antibacterial activity against methicillin-sensitive Staphylococcus aureus isolate 12-10; how it was run: as §1
Klebsiella pneumoniae [27] = test: Antibacterial activity against extended-spectrum beta-lactamase-producing Klebsiella pneumoniae isolate 12-2; how it was run: as §1
Escherichia coli [28] = test: Antibacterial activity against Escherichia coli isolate 12-5; how it was run: as §1
Escherichia coli [29] = test: Antibacterial activity against Escherichia coli ATCC 25922; how it was run: as §1
Streptococcus pneumoniae [30] = test: Antibacterial activity against Streptococcus pneumoniae isolate 12-2; how it was run: as §1
Escherichia coli [31] = test: Antibacterial activity against extended-spectrum beta-lactamase-producing Escherichia coli isolate 12-4; how it was run: as §1

Row | Structure (SMILES) | MIC (Staphylococcus aureus [1]) [mg/L] | MIC (Klebsiella pneumoniae [2]) [mg/L] | MIC (Escherichia coli [3]) [mg/L] | MIC (Pseudomonas aeruginosa [4]) [mg/L] | MIC [5] [mg/L] | MIC (Klebsiella pneumoniae [6]) [mg/L] | MIC (Pseudomonas aeruginosa [7]) [mg/L] | MIC (Escherichia coli [8]) [mg/L] | MIC (Pseudomonas aeruginosa [9]) [mg/L] | MIC (Staphylococcus aureus [10]) [mg/L] | MIC [11] [mg/L] | MIC (Staphylococcus aureus [12]) [mg/L] | MIC (Staphylococcus aureus [13]) [mg/L] | MIC (Staphylococcus aureus [14]) [mg/L] | MIC [15] [mg/L] | MIC (Escherichia coli [16]) [mg/L] | MIC (Klebsiella pneumoniae [17]) [mg/L] | MIC (Klebsiella pneumoniae [18]) [mg/L] | MIC [19] [mg/L] | MIC [20] [mg/L] | other results
1 | CO/N=C1\CN(c2nc3c(cc2F)c(=O)c(C(=O)O)cn3C2CC2)CC1CN (stereo not drawn) [GEMIFLOXACIN] | 4 (≈ 10.3 µM) | 2 (≈ 5.14 µM) | 0.125 (≈ 0.321 µM) | 8 (≈ 20.5 µM) | 0.25 (≈ 0.642 µM) | 2 (≈ 5.14 µM) | 16 (≈ 41.1 µM) | 16 (≈ 41.1 µM) | 1 (≈ 2.57 µM) | 0.03 (≈ 0.077 µM) | 0.008 (≈ 0.0205 µM) | 0.03 (≈ 0.077 µM) | < 0.008 | 0.015 (≈ 0.0385 µM) | 4 (≈ 10.3 µM) | 8 (≈ 20.5 µM) | 0.06 (≈ 0.154 µM) | 0.06 (≈ 0.154 µM) | 0.06 (≈ 0.154 µM) | 0.015 (≈ 0.0385 µM) | MIC (Streptococcus pneumoniae [21]): 0.25 mg/L (≈ 0.642 µM); MIC (Klebsiella pneumoniae [22]): 0.03 mg/L (≈ 0.077 µM); MIC (Staphylococcus aureus [23]): 0.03 mg/L (≈ 0.077 µM); MIC (Escherichia coli [24]): 16 mg/L (≈ 41.1 µM); MIC [25]: 0.06 mg/L (≈ 0.154 µM); MIC (Staphylococcus aureus [26]): 0.03 mg/L (≈ 0.077 µM); MIC (Klebsiella pneumoniae [27]): 2 mg/L (≈ 5.14 µM); MIC (Escherichia coli [28]): 16 mg/L (≈ 41.1 µM); MIC (Escherichia coli [29]): 0.015 mg/L (≈ 0.0385 µM); MIC (Streptococcus pneumoniae [30]): 0.25 mg/L (≈ 0.642 µM); MIC (Escherichia coli [31]): 2 mg/L (≈ 5.14 µM)
2 | CNC1CCN(c2ccc3c(=O)c(C(=O)O)cn(C4CC4)c3n2)C/C1=N\OC (stereo not drawn) | 4 (≈ 10.4 µM) | 128 (≈ 332 µM) | 64 (≈ 166 µM) | 16 (≈ 41.5 µM) | 16 (≈ 41.5 µM) | 2 (≈ 5.19 µM) | 8 (≈ 20.8 µM) | 128 (≈ 332 µM) | 8 (≈ 20.8 µM) | 4 (≈ 10.4 µM) | 2 (≈ 5.19 µM) | 2 (≈ 5.19 µM) | 0.5 (≈ 1.3 µM) | 4 (≈ 10.4 µM) | 4 (≈ 10.4 µM) | > 128 | 2 (≈ 5.19 µM) | 2 (≈ 5.19 µM) | 8 (≈ 20.8 µM) | 2 (≈ 5.19 µM) | MIC (Streptococcus pneumoniae [21]): 4 mg/L (≈ 10.4 µM); MIC (Klebsiella pneumoniae [22]): 2 mg/L (≈ 5.19 µM); MIC (Staphylococcus aureus [23]): 4 mg/L (≈ 10.4 µM); MIC (Escherichia coli [24]): > 128 mg/L; MIC [25]: 8 mg/L (≈ 20.8 µM); MIC (Staphylococcus aureus [26]): 2 mg/L (≈ 5.19 µM); MIC (Klebsiella pneumoniae [27]): > 128 mg/L; MIC (Escherichia coli [28]): > 128 mg/L; MIC (Escherichia coli [29]): 0.5 mg/L (≈ 1.3 µM); MIC (Streptococcus pneumoniae [30]): 4 mg/L (≈ 10.4 µM); MIC (Escherichia coli [31]): 64 mg/L (≈ 166 µM)
3 | CCn1cc(C(=O)O)c(=O)c2cc(F)c(N3CCC(NC)/C(=N/OC)C3)c(F)c21 (stereo not drawn) | 1 (≈ 2.45 µM) | 16 (≈ 39.2 µM) | 8 (≈ 19.6 µM) | 8 (≈ 19.6 µM) | 16 (≈ 39.2 µM) | 1 (≈ 2.45 µM) | 8 (≈ 19.6 µM) | > 128 | 8 (≈ 19.6 µM) | 1 (≈ 2.45 µM) | 0.5 (≈ 1.22 µM) | 0.5 (≈ 1.22 µM) | 0.125 (≈ 0.306 µM) | 1 (≈ 2.45 µM) | 8 (≈ 19.6 µM) | > 128 | 4 (≈ 9.79 µM) | 1 (≈ 2.45 µM) | 0.5 (≈ 1.22 µM) | 0.5 (≈ 1.22 µM) | MIC (Streptococcus pneumoniae [21]): 1 mg/L (≈ 2.45 µM); MIC (Klebsiella pneumoniae [22]): 4 mg/L (≈ 9.79 µM); MIC (Staphylococcus aureus [23]): 1 mg/L (≈ 2.45 µM); MIC (Escherichia coli [24]): > 128 mg/L; MIC [25]: 0.5 mg/L (≈ 1.22 µM); MIC (Staphylococcus aureus [26]): 0.5 mg/L (≈ 1.22 µM); MIC (Klebsiella pneumoniae [27]): 32 mg/L (≈ 78.4 µM); MIC (Escherichia coli [28]): > 128 mg/L; MIC (Escherichia coli [29]): 0.5 mg/L (≈ 1.22 µM); MIC (Streptococcus pneumoniae [30]): 1 mg/L (≈ 2.45 µM); MIC (Escherichia coli [31]): 128 mg/L (≈ 313 µM)
